Activity calls are given as the source filed them.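 The calls were made as follows, unless noted: active = viability at or under a set limit in both replicates, limit being median viability minus 3 SD (cut at about 48% in these data, passing the limit was not always enough); inconclusive = at or under the limit in just one replicate; inactive = at or above the limit in both replicates.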
Columns and labels:
[1] = reducers of endogenous Her2 protein level, primary screen, SKBR3 breast tumor cells, AlphaScreen, ATP viability (AID 461;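 active = Her2 level under about 52% in both replicate screens, with viability over 70% of control, limit read from the data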;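 as to Her2 level: lower value means less Her2 protein in the cells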;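 as to viability: percent of carrier control wells set as 100% viability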); settings: 18-24 h, measured here: SKBR3 viability, ATP luminescence, at 10 µM
[2] = biological target: Receptor tyrosine-protein kinase erbB-2 (Homo sapiens) (UniProt P04626); test: as above; settings: 18-24 h, at 10 µM, stronger effect = lower value
[3] = SK-BR-3 cell growth inhibitors, pilot screen, 24 h, human (AID 572;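 active = viability at or below 10% of carrier control in both of two separate runs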;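 also: compound exposure lasted between 18 and 24 h rather than exactly 24 h; 100% = carrier-treated control wells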); settings: SK-BR-3 viability, CellTiter-Glo luminescence, at 10 µM, stronger effect = lower value
[4] = HUVEC growth inhibition – cell-based, human, primary screen (AID 575;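 active = viability at or below 30% in both replicate assays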;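 also: 100% = median of untreated cell wells with 0.1% DMSO on each plate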); settings: HUVEC proliferation, CellTiter-Glo luminescence, 72 h; at 10 µM; stronger effect = lower value
In short: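 material = primary HUVEC, no more than 12 passages | input = 1250 cells per well | controls = vehicle and MePR control wells | measured by = CTG luminescence | times = 72 h compound incubation | format = collagen-coated 384-well format | read-out = % viability vs DMSO wells | doses = single 10 µM dose, 0.1% DMSO, from 5x medium stock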

[5] = growth inhibitors of H69AR lung tumor, primary screen, human, duplicate replicates (AID 580); settings: H69AR lung tumor cells viability, ATP luminescence, 72 h; at 10 µM; stronger effect = lower value;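 also: 100% = mean luminescence of untreated wells and 0% = no signal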
[6] = reversal of MRP1-mediated doxorubicin resistance, pilot screen, H69AR cells, doxorubicin co-treatment (AID 601;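 active = viability loss from added drug above about 55%, and viability with drug at most 40%, in both replicates, limit read from the data, passing the limit was not always enough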); settings: CellTiter-Glo, 72 h, at 10 µM; for differential viability (reversal): stronger effect = higher value
[7] = 384-well plate pilot, post-Golgi transport modulator project, inhibition of yeast transport mutant growth (AID 636; in the data active = inhibition above about 31%); settings: absorbance 615 nm, about 18 h, stronger effect = higher value
[8] = growth suppression of yeast trafficking mutant, preliminary HTS, modulators of trafficking downstream of Golgi apparatus project, 1536-format plate, OD 615 nm (AID 637; in the data active = inhibition above about 30%); settings: yeast transport mutant growth, absorbance 615 nm, 18 h; stronger effect = higher value
[9] = H69AR cells + 2 uM doxorubicin, measured here: viability with 2 uM doxorubicin, stronger effect = lower value
[10] = H69AR cells, compound alone cytotoxicity

Sequence of Receptor tyrosine-protein kinase erbB-2 (Homo sapiens) (P04626 whole entry, looked up): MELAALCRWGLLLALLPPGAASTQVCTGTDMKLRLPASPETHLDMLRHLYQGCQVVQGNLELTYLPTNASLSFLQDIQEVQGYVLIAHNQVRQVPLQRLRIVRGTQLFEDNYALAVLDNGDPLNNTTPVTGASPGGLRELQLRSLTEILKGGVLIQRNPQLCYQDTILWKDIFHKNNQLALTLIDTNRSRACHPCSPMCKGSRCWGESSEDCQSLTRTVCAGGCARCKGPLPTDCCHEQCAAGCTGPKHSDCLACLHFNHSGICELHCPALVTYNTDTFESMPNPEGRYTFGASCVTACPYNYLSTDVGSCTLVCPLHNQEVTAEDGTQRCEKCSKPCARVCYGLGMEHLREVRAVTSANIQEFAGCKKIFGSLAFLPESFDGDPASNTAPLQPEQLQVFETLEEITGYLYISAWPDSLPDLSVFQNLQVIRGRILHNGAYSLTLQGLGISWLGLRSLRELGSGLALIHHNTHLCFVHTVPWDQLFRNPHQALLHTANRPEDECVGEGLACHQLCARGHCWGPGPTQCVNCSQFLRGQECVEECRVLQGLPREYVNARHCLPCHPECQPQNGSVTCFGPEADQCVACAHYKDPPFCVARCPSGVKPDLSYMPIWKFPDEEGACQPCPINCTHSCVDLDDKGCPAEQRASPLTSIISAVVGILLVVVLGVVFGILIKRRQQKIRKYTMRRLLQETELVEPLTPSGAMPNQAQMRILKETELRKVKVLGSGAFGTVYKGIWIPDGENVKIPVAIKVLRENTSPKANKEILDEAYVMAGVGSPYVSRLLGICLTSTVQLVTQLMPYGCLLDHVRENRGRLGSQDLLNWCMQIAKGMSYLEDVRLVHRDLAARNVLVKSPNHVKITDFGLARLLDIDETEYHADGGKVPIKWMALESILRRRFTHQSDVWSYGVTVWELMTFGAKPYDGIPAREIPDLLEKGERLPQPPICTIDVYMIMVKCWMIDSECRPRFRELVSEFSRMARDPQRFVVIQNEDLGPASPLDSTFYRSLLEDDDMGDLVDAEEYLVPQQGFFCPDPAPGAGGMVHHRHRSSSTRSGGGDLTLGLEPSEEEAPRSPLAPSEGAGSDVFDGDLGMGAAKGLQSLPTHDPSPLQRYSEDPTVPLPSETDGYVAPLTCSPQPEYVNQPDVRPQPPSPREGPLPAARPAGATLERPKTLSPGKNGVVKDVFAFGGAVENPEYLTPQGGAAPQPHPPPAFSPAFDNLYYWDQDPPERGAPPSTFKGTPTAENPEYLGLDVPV

Row | Compound | viability [1] [%] | Her2 level [2] | viability [3] | viability [4] | viability [5] | differential viability (reversal) ([6]; H69AR cells + 2 uM doxorubicin) | viability [6, 9] [%] | viability [6, 10] [%] | inhibition [7] | inhibition [8]
1 | COc1ccc(/C=N/n2c(=O)[nH]c3c([nH]c4ccc(C)cc43)c2=O)cc1CN1CCOCC1 | 112 | 100% (inactive) | 112% (inactive) | 95.6% (inactive) | 84.6% (inactive) | 0.925% (inactive) | 83.7 | 84.6 | -1.71% (inactive) | 12% (inactive)
2 | COCCN(C(=O)c1csnn1)C(C(=O)NC(C)(C)C)c1cccc(OC)c1 (stereo not given) | 89.5 | 91% (inactive) | 89.5% (inactive) | 120% (inactive) | 97.9% (inactive) | 0.985% (inactive) | 96.9 | 97.9 | -4.4% (inactive) | 0% (inactive)
3 | COc1ccc(C(C)=O)c(OC(=O)c2ccc(OC)c(OC)c2)c1 | 104 | 88.5% (inactive) | 104% (inactive) | 92.8% (inactive) | 98.6% (inactive) | 1.11% (inactive) | 97.5 | 98.6 | -6.4% (inactive) | -3.33% (inactive)
4 | COc1cccc(-c2noc(C3CCCN(C(=O)Cc4ccccc4)C3)n2)c1 (stereo not given) | 95 | 94% (inactive) | 95% (inactive) | 104% (inactive) | 85% (inactive) | -2.34% (inactive) | 87.3 | 85 | -0.65% (inactive) | -3.97% (inactive)
5 | O=C(CCNC(=O)Cn1ccc2ccccc2c1=O)NCCN1CCc2ccccc2C1 | 118 | 98% (inactive) | 118% (inactive) | 87.3% (inactive) | 91.8% (inactive) | 0.755% (inactive) | 91 | 91.8 | -7.63% (inactive) | -8.18% (inactive)
6 | OCc1nc(CO)n(Cc2ccccc2)n1 | 85.5 | 84% (inactive) | 85.5% (inactive) | 88.7% (inactive) | 102% (inactive) | -5.83% (inactive) | 108 | 102 | -1.05% (inactive) | -0.48% (inactive)
7 | CCCc1nnc(NC(=O)CCC(=O)N2CCN(CCOc3ccc(C)cc3)CC2)s1 | 93.5 | 74% (inactive) | 93.5% (inactive) | 92% (inactive) | 93.2% (inactive) | -6.29% (inactive) | 99.4 | 93.2 | -4.03% (inactive) | -2.83% (inactive)
8 | CCC1Oc2ccc(C)cc2N(CC(=O)N(Cc2cccnc2)Cc2ccc(C)o2)C1=O (stereo not given) | 93 | 84% (inactive) | 93% (inactive) | 83.7% (inactive) | 74.8% (inactive) | 41.1% (inactive) | 33.7 | 74.8 | -6.27% (inactive) | 6.56% (inactive)
9 | CC(C)CCn1c(=O)c2ccccc2n2c(CN(C)Cc3ccccc3)nnc12 | 83.5 | 100% (inactive) | 83.5% (inactive) | 70.3% (inactive) | 84.4% (inactive) | 72.3% (active) | 12.1 | 84.4 | -6.08% (inactive) | 11.3% (inactive)
10 | CCCS(=O)(=O)N1CCC(C(=O)N2CCCC2)CC1 | 112 | 93% (inactive) | 112% (inactive) | 115% (inactive) | 95% (inactive) | 3.92% (inactive) | 91.1 | 95 | -3.55% (inactive) | -0.82% (inactive)
11 | O=C(Cn1nnc(-c2cccs2)n1)OC1CCCCC1 | 94.5 | 104% (inactive) | 94.5% (inactive) | 81.7% (inactive) | 110% (inactive) | 16.9% (inactive) | 93.3 | 110 | -4.93% (inactive) | -3.39% (inactive)
12 | CC(=O)c1cccc(S(=O)(=O)N2CCC(n3nnc4cc(F)ccc43)CC2)c1 | 88 | 92.5% (inactive) | 88% (inactive) | 92.9% (inactive) | 93.9% (inactive) | 8.11% (inactive) | 85.8 | 93.9 | -5.14% (inactive) | -2.62% (inactive)
13 | COc1ccc(C(=O)NCc2ccccc2OC)cc1 | 110 | 100% (inactive) | 110% (inactive) | 93.8% (inactive) | 105% (inactive) | 9.52% (inactive) | 95.8 | 105 | -6.58% (inactive) | -3.17% (inactive)
14 | Cn1c(=O)c2c(nc(CN3CCCCC3)n2CCc2ccccc2)n(C)c1=O | 87 | 107% (inactive) | 87% (inactive) | 111% (inactive) | 91.9% (inactive) | -1.94% (inactive) | 93.9 | 91.9 | 2.27% (inactive) | 13.8% (inactive)
15 | Cc1ccc(-c2noc(CCC(=O)NC3CCCc4ccccc43)n2)cc1 (stereo not given) | 75 | 85.5% (inactive) | 75% (inactive) | 83.6% (inactive) | 92.5% (inactive) | 6.05% (inactive) | 86.4 | 92.5 | -4.87% (inactive) | -4.67% (inactive)
16 | Cc1ccc(-n2nnnc2SCC(=O)Nc2c(C)n(C)n(-c3ccccc3)c2=O)cc1 | 102 | 104% (inactive) | 102% (inactive) | 105% (inactive) | 90.8% (inactive) | -13.5% (inactive) | 104 | 90.8 | 0.8% (inactive) | 10.8% (inactive)
17 | CCCNS(=O)(=O)c1ccc(C(=O)NCC2CCCO2)cc1 (stereo not given) | 96.5 | 74.5% (inactive) | 96.5% (inactive) | 106% (inactive) | 95.1% (inactive) | -1.32% (inactive) | 96.4 | 95.1 | -3.56% (inactive) | 0.16% (inactive)
18 | CCOC(=O)c1ccc(S(=O)(=O)NC2CCCCCCC2)n1C | 113 | 70% (inactive) | 113% (inactive) | 86.9% (inactive) | 104% (inactive) | -3.18% (inactive) | 107 | 104 | -1.49% (inactive) | 1.11% (inactive)
19 | CCC1c2ccc(C)n2CCN1C(=O)Nc1ccccc1OC (stereo not given) | 89.5 | 69.5% (inactive) | 89.5% (inactive) | 97.7% (inactive) | 78.9% (inactive) | -10.8% (inactive) | 89.7 | 78.9 | -6.13% (inactive) | 4.59% (inactive)
20 | CCOC(=O)C1CCCN(c2c(NCc3ccco3)c(=O)c2=O)C1 (stereo not given) | 94 | 108% (inactive) | 94% (inactive) | 83.3% (inactive) | 94.3% (inactive) | 11.7% (inactive) | 82.6 | 94.3 | 2% (inactive) | -6.07% (inactive)
21 | CCc1nnc(NC(=O)c2cc3ccccc3oc2=O)s1 | 104 | 95.5% (inactive) | 104% (inactive) | 118% (inactive) | 89.7% (inactive) | -4.11% (inactive) | 93.8 | 89.7 | -5.71% (inactive) | -3.65% (inactive)
22 | O=C(NC1CC1)C1CCN(c2ccc(S(=O)(=O)N3CCOCC3)cc2)CC1 | 92.5 | 138% (inactive) | 92.5% (inactive) | 83% (inactive) | 94.7% (inactive) | 17.1% (inactive) | 77.7 | 94.7 | -0.13% (inactive) | -10% (inactive)
23 | CCOC(=O)c1[nH]c(C)c(C(=O)NCc2ccccn2)c1C | 134 | 115% (inactive) | 134% (inactive) | 83.4% (inactive) | 102% (inactive) | 4.79% (inactive) | 96.8 | 102 | -5.07% (inactive) | 9.37% (inactive)
24 | Cc1cccc(-c2cc3nc4c(c(N5CCOCC5)n3n2)CCCC4)c1 | 93 | 70% (inactive) | 93% (inactive) | 71.7% (inactive) | 76% (inactive) | -2.37% (inactive) | 78.4 | 76 | -6.76% (inactive) | 2.95% (inactive)
25 | COc1cccc(OC)c1C(=O)n1nc(C)cc1C | 84.5 | 87% (inactive) | 84.5% (inactive) | 110% (inactive) | 98.8% (inactive) | 3.22% (inactive) | 95.5 | 98.8 | 1.18% (inactive) | 4.1% (inactive)
26 | CCOC(=O)c1ccccc1NC(=O)Cn1cnc2c(cnn2-c2ccc(OC)cc2)c1=O | 89.5 | 91.5% (inactive) | 89.5% (inactive) | 81.4% (inactive) | 101% (inactive) | 1.5% (inactive) | 99.7 | 101 | -5.54% (inactive) | 1.83% (inactive)
27 | C=CCn1c(SCC(=O)Nc2ccccc2OC)nnc1-c1ccco1 | 95 | 89.5% (inactive) | 95% (inactive) | 95.2% (inactive) | 67.7% (inactive) | -16.8% (inactive) | 84.5 | 67.7 | -4.67% (inactive) | 2.9% (inactive)
28 | COc1cccc(/C=N/n2c(C)nc3ccccc32)c1OC | 91 | 93.5% (inactive) | 91% (inactive) | 52.1% (inactive) | 91.9% (inactive) | 3.66% (inactive) | 88.3 | 91.9 | -2.4% (inactive) | -6.35% (inactive)

Source: PubChem BioAssay
